Marks after values point to notes of the source that are not given here.
What was measured:
[1] = In vivo pharmacokinetics in plasma after oral administration; design: species or system Wistar rats; conditions: rat
Outline: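 Male Wistar rats (200-250 g, n = 6) housed in metabolic cages, fasted 24 h, water ad libitum. Single oral dose of prodrug (377.5 mg) or parent acid (270 mg) suspended in sodium CMC in saline (1 mL). Retro-orbital blood taken at 0 min, every 15 min for 1 h, bi-hourly to 12 h, and at 24 h, into EDTA tubes. Plasma quantified by HPLC against 80% human plasma calibration.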

[2] = Partition coefficient, n-octanol/water, shake flask method; assay type: physicochemical
[3] = tested on: TNBS-induced colitis; assay: TNBS-induced experimental colitis: clinical activity score rate; assay type: in vivo, Wistar rats; conditions: for Clinical activity score rate, 6 d: day 6, oral treatment day 6 to 10; for Clinical activity score rate, 6 d / Clinical activity score rate, 7 d / Clinical activity score rate, 8 d / Clinical activity score rate, 9 d / Clinical activity score rate, 10 d / Clinical activity score rate, 11 d: score 0-4; for Clinical activity score rate, 7 d: day 7, oral treatment day 6 to 10; for Clinical activity score rate, 8 d: day 8, oral treatment day 6 to 10; for Clinical activity score rate, 9 d: day 9, oral treatment day 6 to 10; for Clinical activity score rate, 10 d: day 10, oral treatment day 6 to 10; for Clinical activity score rate, 11 d: day 11, after oral treatment day 6 to 10
Outline: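 Male Wistar rats (200-230 g, n = 6/group), starved 48 h, given intrarectal TNBS 100 mg/kg in 50% v/v ethanol (0.25 mL) on day 3. Oral dosing days 6-10 as 1% sodium CMC suspension, equimolar to parent acid. Weight loss, stool consistency and rectal bleeding each scored 0-4 daily and averaged per group. Two-way ANOVA with Bonferroni versus disease control.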

[4] = tested on: myeloperoxidase (MPO); assay: TNBS-induced experimental colitis: colonic MPO activity; assay type: in vivo, Wistar rats; conditions: TNBS colitis rats, day 11, oral treatment day 6 to 10
Outline: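 Colon dissected on day 11 from TNBS-colitic male Wistar rats (intrarectal TNBS 100 mg/kg in 50% ethanol on day 3; oral dosing in 1% sodium CMC days 6-10; n = 6). MPO assayed by a published method, one unit degrading […] hydrogen peroxide at 25 °C. Reported as […]; one-way ANOVA with Dunnett's test.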

[5] = Aqueous solubility in distilled water; assay type: physicochemical; conditions: 25 ± 1 °C
[6] = released from SLZ in the colon; cited from earlier work
[7] = tested on: chronic UC; conditions: chronic UC patients ref 24; cited from earlier work

| Time of disappearance of BBA from blood [1] [h] | Time of first appearance of BBA in blood [1] [min] | Time of maximum BBA in blood [1] [min] | log Poct [2] | Aq. Solubility [5] | Compound | Clinical activity score rate, 6 d [3] | Clinical activity score rate, 7 d [3] | Clinical activity score rate, 8 d [3] | Clinical activity score rate, 9 d [3] | Clinical activity score rate, 10 d [3] | Clinical activity score rate, 11 d [3] | Minimized clinical activity score rate ([3]; oral treatment day 6 to 10) [%] | Colonic MPO activity [4] [mU/100 mg tissue] | Fraction entering circulation by absorption from large intestine [6] [%] | Remission rate [7] [%] |
| --- | --- | --- | --- | --- | --- | --- | --- | --- | --- | --- | --- | --- | --- | --- | --- |
| 24 | 30 | 240 | 9.3 | practically insoluble | C[C@H]1[C@H](C)CC[C@]2(C)CC[C@]3(C)C(=CC[C@@H]4[C@@]5(C)CC[C@@H](O)[C@](C)(C(=O)O)[C@@H]5CC[C@]43C)[C@H]12 [BBA, β-boswellic acid] | 2.77 ± 1.34 | 3.00 ± 1.00 | 2.33 ± 0.57 | 1.99 ± 0.66 | 1.33 ± 1.15 | 0.99 ± 1.10 ^e | 79 | 60.71 | – | – |
| – | – | – | – | – | N[C@@H](Cc1c[nH]cn1)C(=O)O [H, L-histidine] | 2.33 ± 0.67 | 2.55 ± 0.50 | 2.88 ± 0.83 | 2.77 ± 0.69 | 2.60 ± 0.82 | 2.00 ± 1.00^NS | – | – | – | – |
| – | – | – | – | – | N[C@H](Cc1ccccc1)C(=O)O [P, D-phenylalanine] | 2.22 ± 0.83 | 2.55 ± 0.50 | 3.16 ± 1.04 | 3.33 ± 1.15 | 2.66 ± 1.44 | 2.27 ± 1.13^NS | – | – | – | – |
| – | – | – | – | – | Nc1ccc(O)c(C(=O)O)c1 [Prodrug 5-ASA, 5-aminosalicylate] | – | – | – | – | – | – | – | – | 30 | – |
| – | – | – | – | – | O=C(O)c1cc(/N=N/c2ccc(S(=O)(=O)Nc3ccccn3)cc2)ccc1O [SLZ, Sulfasalazine] | 2.88 ± 0.83 | 2.44 ± 0.50 | 1.61 ± 1.13 | 1.11 ± 1.01 | 0.72 ± 0.75 | 0.38 ± 0.60 ^e | – | 36.21 | – | 75 |
| – | – | – | – | – | N[C@@H](Cc1c[nH]c2ccccc12)C(=O)O [T, L-tryptophan] | 2.44 ± 0.69 | 2.60 ± 0.58 | 2.94 ± 0.82 | 2.66 ± 0.66 | 2.16 ± 1.08 | 1.88 ± 1.17 ^a | – | – | – | – |
| – | – | – | – | – | N[C@@H](Cc1ccc(O)cc1)C(=O)O [TY, L-tyrosine] | 2.11 ± 0.84 | 2.55 ± 0.50 | 3.22 ± 1.07 | 3.33 ± 1.15 | 2.72 ± 1.49 | 2.33 ± 1.45^NS | – | – | – | – |

Source: PMC5323440 (World Journal of Gastroenterology, 2017)
